Screens deposited in PubChem by Johns Hopkins Ion Channel Center.
MrgX1 allo act = allosterically activates human MrgX1 receptor signaling. Q96LB2. MrgX1-HEK293, Fluo-4 calcium flux, FDSS; hits give high values. B-score at 10 µM. 310,000 tested, 0.63% active. AID 588675;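 active = plate-corrected calcium response at least 3 library SD above typical, normal starting fluorescence, not activating the receptor alone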;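 note: compound read alongside a low EC10 to EC30 dose of BAM8-22 agonist; peak minus trough fluorescence over baseline measured at the second addition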
Target sequence (Q96LB2 whole entry, looked up): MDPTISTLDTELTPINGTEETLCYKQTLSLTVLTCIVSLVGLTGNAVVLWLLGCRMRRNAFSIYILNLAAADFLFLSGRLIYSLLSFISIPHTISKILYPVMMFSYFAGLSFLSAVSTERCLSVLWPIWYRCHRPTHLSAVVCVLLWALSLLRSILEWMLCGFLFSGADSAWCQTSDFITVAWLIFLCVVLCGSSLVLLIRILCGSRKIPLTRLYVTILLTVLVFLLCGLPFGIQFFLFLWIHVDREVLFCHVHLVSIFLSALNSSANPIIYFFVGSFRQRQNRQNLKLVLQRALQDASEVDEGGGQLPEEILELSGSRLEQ
RGS4 act = potentiators or activators of RGS4; 310,000 tested, 0.92% active; B-score at 10 µM; HEK293 M3R/inducible RGS4, carbachol calcium flux Fluo4; hits give low values;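 active = B-score of the integrated calcium signal more than 4 SD below the library mean, with starting fluorescence not abnormally high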;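 note: negative B-score means reduced calcium response which marks RGS4 activation or potentiation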
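Material: M3R-expressing HEK293 line, RGS4 induced by doxycycline | Schedule: Overnight RGS4 induction, 30 min dye load 37 °C, 20 min compound RT | Measured by: Fluo4 fluorescence kinetic imaging of calcium | Read-out: Integrated calcium ratio converted to B score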
MrgX1 antag = human MrgX1 receptor antagonism, primary screen. 310,000 tested, 1.3% active. AID 588676. Q96LB2. B-score at 10 µM. MRGX1-HEK293 calcium flux, Fluo-4, BAM8-22 antagonism; hits give low values;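 active = calcium-response B-score plate-corrected more than 3 library SD below zero, starting fluorescence within 5 deviations, no agonist response on first addition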;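 note: peak minus trough fluorescence over baseline after final BAM8-22 challenge near maximal dose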
RGS4 block = human RGS4 inhibition. P49798. HEK293 M3R/RGS4 inducible, Fluo-4 calcium flux; hits give high values; triggered by carbachol at its EC20. B-score at 10 µM. 310,000 tested, 0.45% active. AID 463165;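 active = B-score, a plate-corrected calcium signal, over three deviations above library mean, with baseline fluorescence within five deviations of library mean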;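 note: RGS4 expression induced by doxycycline in cells with stable M3 receptor; B-score is computed from the integrated fluorescence ratio over baseline after carbachol; higher B-score means a larger calcium signal and so more RGS4 inhibition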
Target sequence (P49798 whole entry, looked up): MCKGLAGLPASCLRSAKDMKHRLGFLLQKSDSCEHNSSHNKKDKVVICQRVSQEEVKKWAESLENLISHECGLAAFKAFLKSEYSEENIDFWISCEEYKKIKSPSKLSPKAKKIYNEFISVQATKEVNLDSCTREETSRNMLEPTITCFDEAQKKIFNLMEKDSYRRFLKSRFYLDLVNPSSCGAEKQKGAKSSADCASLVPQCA
MrgX1 agonist = activates human MrgX1 receptor signaling | AID 588627 | B-score at 10 µM | MrgX1-HEK293 cells, Fluo-4 calcium fluorescence, agonist mode; hits give high values | 310,000 tested, 0.44% active;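 active = calcium response B-score plate-corrected fluorescence ratio at least 3 library SD, with starting fluorescence B-score inside 5 SD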
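Test system: Stable human MrgX1 HEK293 cell line | Schedule: Overnight plating before 1 h dye loading | Read-out basis: Baseline-normalised fluorescence change ratio, B-scored | Detection: Kinetic calcium dye fluorescence, Fluo-4 NW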
Of the large screens only hits and unclear results are named; the others gave an inactive call. Rows were chosen to be rich in hits. Some 3.5% of all compounds tested hit in one or more screens of this group.

Cc1ccc(-c2nc3sc4c(c3c(=O)n2N)CCCC4)cc1	MrgX1 allo act 13
CC(C)Cc1nn2c(=O)cc(CSCC(=O)Nc3ccccc3F)nc2s1	none
COc1ccc(CCNC(=O)CN(c2cc([N+](=O)[O-])ccc2OC)S(C)(=O)=O)cc1	MrgX1 antag -5.1
O=C(c1ccc(CS(=O)Cc2cccc(Cl)c2)o1)N1CCN(C2CCCCC2)CC1 (configuration not stated)	none
CCCCCCOC1(c2ccccc2)OC(=O)c2ccccc21 (configuration not stated)	RGS4 act -7
CCn1c(SCC(=O)Nc2ccc3c(c2)OCCO3)nnc1-c1ccco1	none
CC(C)CC(=O)O/N=C1\C(=O)N(c2ccccc2)c2ccccc21	none
O=C(CSc1nc(COc2ccccc2)nc2ccccc12)NC1CCCC1	none
CCOC(=O)C1CCN(C(=O)c2cc3cc(F)ccc3[nH]2)CC1	none
O=C(NNC(=O)C1CC1c1ccccc1)Nc1cccc(Cl)c1 (configuration not stated)	MrgX1 antag -5.4
C#CCOCCOCCOCCNc1nc(N2CCN(C(=O)CCCCCCCCCCNC(=O)[C@H]([C@@H](C)CC)n3cc(CCCCN=C(N)N)nn3)CC2)nc(N2CCN(C(=O)CCCCCCCCCCNC(=O)[C@H]([C@@H](C)CC)n3cc(CCCCN=C(N)N)nn3)CC2)n1	MrgX1 agonist 38.5 (no result: RGS4 act, RGS4 block)
CCCc1sc(N)nc1-c1ccc(Cl)cc1	RGS4 act -7.4
CC(=O)Nc1ccc(S(=O)(=O)Nc2ccc(S(=O)(=O)N3CCCC3)cc2)cc1	none
c1cc2c3c(cccc3c1)C(N1CCCCCC1)=N2	RGS4 act -7.4
COc1ccc(-n2cc(-c3ccccc3)c3c(N4CC(C)OC(C)C4)ncnc32)cc1 (configuration not stated)	RGS4 act -7
CN(C(=O)COC(=O)c1ccc2c(c1)OCCO2)c1ccccc1	none
Cc1ccc2occ(/C=N/NC(=O)c3ccc(O)cc3)c(=O)c2c1	none
Cc1ccc(S(=O)(=O)NCC(=O)N(CC2CCCO2)C(C(=O)NCC2CCCO2)C(C)C)cc1 (configuration not stated)	none
COc1ccc(Oc2cc(NN3CCCCC3)c([N+](=O)[O-])cc2[N+](=O)[O-])cc1OC	RGS4 act -8.2
COc1ccc(NC(=S)N(Cc2ccc(Cl)cc2)Cc2ccc(C(=O)O)cc2)cc1Cl	MrgX1 antag -4.64
CCN1CCN(c2ncc(C(=O)Nc3c(F)cc(F)cc3Br)c3ccccc23)CC1	none
N#C/C(=C\c1ccc(Sc2ccccc2)o1)c1nc2ccccc2[nH]1	MrgX1 allo act 7.59
CN(C)c1ccc2nc3c(=O)[nH]c(=O)nc-3n(CC(O)C(O)C(O)CO)c2c1 (configuration not stated)	RGS4 act -7.9
NNC(=O)CNS(=O)(=O)c1ccc([N+](=O)[O-])cc1	none
COc1cc(/C=C2/C(=N)N3C(=NC2=O)SN=C3S(C)(=O)=O)ccc1OC(=O)c1ccco1	MrgX1 allo act 18
CCOc1ccc(S(=O)(=O)N2CCN(C(=O)Cc3ccc(S(=O)(=O)N4CCOCC4)s3)CC2)cc1	RGS4 act -7.27
CC(=O)Nc1ccc(S(=O)(=O)Nc2ccc(Nc3ccccc3)cc2)cc1	none
Cc1c(CCC(=O)NCCCn2ccnc2)c(=O)oc2cc3occ(C(C)(C)C)c3cc12	RGS4 act -7.3
CCOC(=O)N1CCN(c2cc(=O)n(-c3cccc(Br)c3)c(=O)[nH]2)CC1	none
N#CC1(NC(=O)COC(=O)/C=C/c2ccc3ccccc3n2)CCCCC1	none
O=C(O)C1CC=CCC1C(=O)NCc1ccc(Cl)c(Cl)c1 (configuration not stated)	none
O=C(c1ccccc1)C1CCN(C(=O)C2CCC(=O)N(Cc3ccccc3F)C2)CC1 (configuration not stated)	none
C[N+]1(C)CCC(=C2c3ccccc3CC(=O)c3sccc32)CC1	RGS4 act -8.3
Cc1ccc(Nc2nc(N)nc(CN3CCN(C)CC3)n2)cc1	RGS4 act -7.2
CCOC(=O)N1CCN(S(=O)(=O)c2cc(Br)cnc2N)CC1	RGS4 act -7.4
Cc1ccc(-n2cc(-c3ccccc3)c3c(N4CCOCC4)ncnc32)cc1	RGS4 act -7.28 (no result: MrgX1 allo act, MrgX1 antag, MrgX1 agonist)
COc1ccc2c(c1OC)C(=O)OC2Nc1nc(-c2cc3cc(Br)ccc3oc2=O)cs1 (configuration not stated)	none
CCCCN(CCCNC(=O)c1c(C)cc(=O)oc1C)c1ccccc1	MrgX1 antag -7.9
CCNc1nc(CN2CCCCC2)nc2scc(-c3ccccc3)c12	RGS4 act -7.2
O=C1S/C(=C\c2ccc(N3CCOCC3)o2)C(=O)N1Cc1c(F)cccc1Cl	MrgX1 agonist 56
COc1cc(NC(=O)c2cccc(C)c2)c(Cl)cc1[N+](=O)[O-]	none
C#CCOCCOCCOCCNc1nc(N2CCN(C(=O)CCCCCCCCCCNC(=O)[C@H]([C@@H](C)CC)n3cc(CCCCCN)nn3)CC2)nc(N2CCN(C(=O)CCCCCCCCCCNC(=O)[C@H](CCCCN)n3cc(CCCC(=O)O)nn3)CC2)n1	none (no result: RGS4 act, RGS4 block)
CSc1c(C#N)c(N)nc2sc(C(=O)c3ccc(Cl)c(Cl)c3)c(N)c12	MrgX1 antag -5.23
Cc1ccc(S(=O)(=O)Nc2cc(=O)[nH]c3c2CCC3)cc1	none
CC(=O)Nc1ccc(S(=O)(=O)NNC(=O)NC23CC4CC(CC(C4)C2)C3)cc1	none
COc1cccc(OCC(O)CNC(=O)c2oc3ccc(C)cc3c2C)c1 (configuration not stated)	none
CCCCCC(=O)Nc1cccc(C2=NOC3(C2)C[C@@H](C(N)=O)N(C(=O)c2cc([N+](=O)[O-])cc([N+](=O)[O-])c2)C3)c1 (some centres not stated)	MrgX1 antag -6.1
CC1CCCN(C(=O)Cc2cn(Cc3cccc(Cl)c3)c3ccccc23)C1 (configuration not stated)	RGS4 act -7.44
Cc1cc(C)cc(-n2c(C)cc(/C=N/NC(=O)c3cccc([N+](=O)[O-])c3C)c2C)c1	RGS4 act -7.35
OC1CCC(NC(=S)Nc2ccc(SC(F)F)cc2)CC1 (configuration not stated)	none
COc1ccc(NC(=O)c2ccc(Cl)c(NC(=O)c3ccncc3)c2)cc1	none
O=C(O)CC1SC(N/N=C/c2ccc(Br)cc2)NC1=O (configuration not stated)	MrgX1 antag -5.7
CCOc1cc(/C=N/N=C/c2ccc(O)c(OCC)c2)ccc1O	none
O=C(NCC(c1ccco1)N1CCCC1)c1ccccc1Sc1ccc(C(F)(F)F)cc1[N+](=O)[O-] (configuration not stated)	RGS4 act -9
O=C(N1CCOCC1)N1CCN(S(=O)(=O)c2ccccc2)C1	none
COc1ccccc1NS(=O)(=O)c1cccc(C(=O)N/N=C/c2ccc(C)o2)c1	MrgX1 allo act 18
COc1cccc(CC(NC(C)=O)C(=O)NC2CCN(S(=O)(=O)c3ccc(F)cc3)CC2)c1OC (configuration not stated)	none
Cc1ccccc1CSc1nnc(-c2cccs2)n1Cc1ccco1	none
CN1CCN(CCCOc2ccc(-c3ccccc3)cc2)CC1	RGS4 act -9.3
Cc1ccc(Cl)cc1N1CCN(c2cccc[n+]2C)CC1	RGS4 act -7.3
COc1ccc(C2=CC(c3ccc(C)cc3)n3nnnc3N2)cc1 (configuration not stated)	none
O=C(CNC(=O)c1cccs1)c1ccc(Br)cc1	none
O=C(CCSc1ccccc1)NC1CCCCCC1	none
CCN1/C(=C/C(C)=C/c2sc3ccccc3[n+]2CC)Sc2ccccc21	MrgX1 antag -6.38
